Data published in ChEMBL document CHEMBL1125798, “Synthesis and biological activity of a series of diaryl-substituted alpha-cyano-beta-hydroxypropenamides, a new class of anthelmintic agents” (1991).

Columns and labels:
Assay type in all cases: functional
Rodentolepis nana [1] = assay: The compound was tested for anthelmintic activity against mice, infected with parasite Hymenolepis nana at a dose of 125(ppm in feed)
Procedure, shortened: (§1)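 Compound was given in feed ad libitum from 24 h postinfection for 18 days, four mice per group. On day 19, N. dubius were counted in the duodenum and H. nana in the ileum. Result is % reduction of mean worm burden vs untreated control; ≤25% was recorded as 0.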

[2] = test system: Heligmosomoides polygyrus; assay: Anthelmintic activity against mice, infected with parasite Nematospiroides dubius, at a dose of 62(ppm in feed); procedure, shortened: as §1
[3] = test system: Heligmosomoides polygyrus; assay: Anthelmintic activity against mice, infected with parasite Nematospiroides dubius, at a dose of 125(ppm in feed); procedure, shortened: as §1
Rodentolepis nana [4] = assay: The compound was tested for anthelmintic activity against mice, infected with parasite Hymenolepis nana at a dose of 62(ppm in feed); procedure, shortened: as §1
[5] = test system: Heligmosomoides polygyrus; assay: Anthelmintic activity against mice, infected with parasite Nematospiroides dubius, at a dose of 125 (ppm in feed); procedure, shortened: as §1
Rodentolepis nana [6] = assay: The compound was tested for anthelmintic activity against mice, infected with parasite Hymenolepis nana at a dose of 250(ppm in feed); procedure, shortened: as §1
Rodentolepis nana [7] = assay: Anthelmintic activity against mice infected with parasite Hymenolepis nana at a dose of 125 ppm (in feed); procedure, shortened: as §1
[8] = test system: Heligmosomoides polygyrus; assay: Anthelmintic activity against mice, infected with parasite Nematospiroides dubius, at a dose of 250 pm in feed); procedure, shortened: as §1
Rodentolepis nana [9] = assay: The compound was tested for anthelmintic activity against mice, infected with parasite Hymenolepis nana at a dose of 31 p.p.m. in feed; procedure, shortened: as §1
[10] = test system: Heligmosomoides polygyrus; assay: Anthelmintic activity against mice, infected with parasite Nematospiroides dubius, at a dose of 31 p.p.m. in feed; procedure, shortened: as §1
Rodentolepis nana [11] = assay: The compound was tested for anthelmintic activity against mice, infected with parasite Hymenolepis nana at a dose of 125 p.p.m. in feed; procedure, shortened: as §1
[12] = test system: Heligmosomoides polygyrus; assay: Anthelmintic activity against mice, infected with parasite Nematospiroides dubius, at a dose of 125 ppm in feed; procedure, shortened: as §1
Rodentolepis nana [13] = assay: The compound was tested for anthelmintic activity against mice, infected with parasite Hymenolepis nana at a dose of 875(ppm in feed); procedure, shortened: as §1
[14] = test system: Heligmosomoides polygyrus; assay: Anthelmintic activity against mice, infected with parasite Nematospiroides dubius, at a dose of 875(ppm in feed); procedure, shortened: as §1
Ascaris suum [15] = assay: Effect on succinate formation by isolated Ascaris suum mitochondria at a concentration of 50 uM
Procedure, shortened: (§2)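 Body-wall muscle mitochondria from adult A. suum (4-5 mg protein) were preincubated for 5 min at 30 °C, pH 7.4, with inhibitor in 170 mM mannitol, 50 mM sucrose, 10 mM 32Pi-phosphate, 1 mM MgCl2, 0.4 mM ADP and 0.1 unit hexokinase. Reaction was started with 10 mM malate and stopped after 15 min with perchloric acid. 32P-organic phosphate and succinate were measured in extracts; duplicate runs.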

Ovis aries [16] = assay: Anthelmintic activity against sheep, infected with Trichostrongylus colubriformis, at a dose of 20 mg/kg.
Procedure, shortened: (§3)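 Merino ewes and wethers (12-15 months, 25-35 kg) received L3 intraruminally on day 0. Susceptible strains: H. contortus 6000, O. circumcincta 8000, T. colubriformis 8000. Benzimidazole-resistant strains: 8000, 9000, 9000. Animals were allocated by day-27 fecal egg count (n = 4-7) and given a single intraruminal dose in 0.5% carboxymethylcellulose saline. Adult worms in abomasum and small intestine were counted on day 35. Result is mean % reduction vs untreated controls.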

Ascaris suum [17] = assay: Effect on succinate formation by isolated Ascaris suum mitochondria at a concentration of 10 uM; procedure, shortened: as §2
Ascaris suum [18] = assay: Effect on incorporation of [32Pi] by isolated Ascaris suum mitochondria at a concentration of 3 uM; procedure, shortened: as §2
Rodentolepis nana [19] = assay: The compound was tested for anthelmintic activity against mice, infected with parasite Hymenolepis nana at a dose of 31(ppm in feed); procedure, shortened: as §1
Ascaris suum [20] = assay: Effect on incorporation of [32Pi] by isolated Ascaris suum mitochondria at a concentration of 25 uM; procedure, shortened: as §2
[21] = test system: Heligmosomoides polygyrus; assay: Anthelmintic activity against mice, infected with parasite Nematospiroides dubius, at a dose of 31(ppm in feed); procedure, shortened: as §1
Ascaris suum [22] = assay: Effect on incorporation of [32Pi] by isolated Ascaris suum mitochondria at a concentration of 10 uM; procedure, shortened: as §2
Rodentolepis nana [23] = assay: Anthelmintic activity against mice infected with parasite Hymenolepis nana at a dose of 62(ppm in feed).; procedure, shortened: as §1
Ascaris suum [24] = assay: Effect on incorporation of [32Pi] by isolated Ascaris suum mitochondria at a concentration of 50 uM.; procedure, shortened: as §2
Ascaris suum [25] = assay: Effect on succinate formation by isolated Ascaris suum mitochondria at a concentration of 3 uM; procedure, shortened: as §2
Ovis aries [26] = assay: Anthelmintic activity against sheep, infected with Ostertagia circumcincta, at a dose of 20 mg/kg.; procedure, shortened: as §3
Ovis aries [27] = assay: Anthelmintic activity against sheep, infected with Haemonchus contortus, at a dose of 20 mg/kg.; procedure, shortened: as §3
Ascaris suum [28] = assay: Effect on succinate formation by isolated Ascaris suum mitochondria at a concentration of 0 uM; procedure, shortened: as §2
Ascaris suum [29] = assay: Effect on succinate formation by isolated Ascaris suum mitochondria at a concentration of 25 uM; procedure, shortened: as §2
Ovis aries [30] = assay: Anthelmintic activity against sheep, infected with Haemonchus contortus, at a dose of 30 mg/kg.; procedure, shortened: as §3
Ovis aries [31] = assay: Anthelmintic activity against sheep, infected with Trichostrongylus colubriformis, at a dose of 30 mg/kg.; procedure, shortened: as §3
Ascaris suum [32] = assay: Effect on incorporation of [32Pi] by isolated Ascaris suum mitochondria at a concentration of 0 uM; procedure, shortened: as §2
Ovis aries [33] = assay: Anthelmintic activity against sheep, infected with Ostertagia circumcincta, at a dose of 30 mg/kg.; procedure, shortened: as §3
[34] = test system: Heligmosomoides polygyrus; assay: Anthelmintic activity against mice infected with parasite Nematospiroides dubius, at a dose of 62(ppm in feed).; procedure, shortened: as §1
[35] = test system: Heligmosomoides polygyrus; assay: Anthelmintic activity against mice, infected with parasite Nematospiroides dubius, at a dose of 1000(ppm in feed); procedure, shortened: as §1
Rodentolepis nana [36] = assay: The compound was tested for anthelmintic activity against mice, infected with parasite Hymenolepis nana at a dose of 1000(ppm in feed); procedure, shortened: as §1

Structure (SMILES): N#C/C(C(=O)Nc1ccc(C(F)(F)F)cc1)=C(/O)c1ccc(Br)cc1
- Reduction (Rodentolepis nana [1]): 100%
- Reduction [2]: 45%
- Reduction [3]: 99%
- Reduction (Rodentolepis nana [4]): 92%

Structure (SMILES): N#C/C(C(=O)Nc1ccc([N+](=O)[O-])cc1)=C(/O)c1ccc(C(F)(F)F)cc1
- Reduction [5]: 50%
- Reduction (Rodentolepis nana [6]): 100%
- Reduction (Rodentolepis nana [7]): 0%
- Reduction [8]: 100%

Structure (SMILES): COC(=O)Nc1nc2cc([S+]([O-])c3ccccc3)ccc2[nH]1 (stereo unspecified) [OXFENDAZOLE]
- Reduction (Rodentolepis nana [9]): 0%
- Reduction [10]: 100%
- Reduction (Rodentolepis nana [11]): 100%
- Reduction [12]: 100%

Structure (SMILES): N#C/C(C(=O)Nc1ccc(C(F)(F)F)cc1)=C(/O)c1ccccc1
- Reduction (Rodentolepis nana [13]): 0%
- Reduction [14]: 0%

Structure (SMILES): N#C/C(C(=O)Nc1ccc(C(F)(F)F)cc1)=C(/O)c1ccc(C(F)(F)F)cc1
- EC (Ascaris suum [15]): 1.17 uM 15min-1 mg-1
- Reduction (Ovis aries [16]): 0%
- EC (Ascaris suum [17]): 0.75 uM 15min-1 mg-1
- EC (Ascaris suum [18]): 0.35 uM 15min-1 mg-1
- Reduction (Rodentolepis nana [19]): 0%
- EC (Ascaris suum [20]): 0.15 uM 15min-1 mg-1
- Reduction [21]: 76%
- EC (Ascaris suum [22]): 0.28 uM 15min-1 mg-1
- Reduction (Rodentolepis nana [23]): 0%
- EC (Ascaris suum [24]): 0.05 uM 15min-1 mg-1
- EC (Ascaris suum [25]): 0.63 uM 15min-1 mg-1
- Reduction (Ovis aries [26]): 66%
- Reduction (Ovis aries [27]): 100%
- EC (Ascaris suum [28]): 0.48 uM 15min-1 mg-1
- EC (Ascaris suum [29]): 0.86 uM 15min-1 mg-1
- Reduction (Ovis aries [30]): 100%
- Reduction (Ovis aries [31]): 0%
- EC (Ascaris suum [32]): 0.39 uM 15min-1 mg-1
- Reduction (Ovis aries [33]): 0%
- Reduction [34]: 100%

Structure (SMILES): N#C/C(C(=O)Nc1ccccc1)=C(/O)c1ccccc1
- Reduction [35]: 0%
- Reduction (Rodentolepis nana [36]): 0%
